Paper PMC3472112 (Structure (London, England : 1993), 2012)
Like-named read-outs stand apart in the source and are kept apart here.

Assays:
AI-BP = biological target: T1, AI-BP (Mus musculus, UniProt Q8K4Z3); assay: isothermal titration calorimetry; format: binding; settings: 100 mM HEPES pH 7.5, 100 mM NaCl, 25°C
T1 sequence (Q8K4Z3 25-282): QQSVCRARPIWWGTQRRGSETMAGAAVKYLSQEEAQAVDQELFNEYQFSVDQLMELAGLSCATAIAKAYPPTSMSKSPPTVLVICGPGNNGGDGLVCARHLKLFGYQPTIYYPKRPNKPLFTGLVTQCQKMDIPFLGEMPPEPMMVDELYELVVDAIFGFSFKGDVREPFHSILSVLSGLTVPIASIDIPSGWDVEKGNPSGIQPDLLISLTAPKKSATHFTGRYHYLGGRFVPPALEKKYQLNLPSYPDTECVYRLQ
Method in brief: (§1)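 Isothermal titrations were run at 25°C, with Tm0922 also tested at 55°C, in 100 mM HEPES pH 7.5 with 100 mM NaCl. Purified protein was in the cell at 70-130 μM. Metabolite ligands from the NAD-related and thymine-related sets were titrated to final concentrations 1.2 to 5 times the protein concentration. Binding parameters were taken from curves fitted to the titration profiles.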

Tm0922 = biological target: T2, Tm0922 (Thermotoga maritima, UniProt Q9X024); assay: isothermal titration calorimetry; format: binding
T2 sequence (Q9X024 1-490): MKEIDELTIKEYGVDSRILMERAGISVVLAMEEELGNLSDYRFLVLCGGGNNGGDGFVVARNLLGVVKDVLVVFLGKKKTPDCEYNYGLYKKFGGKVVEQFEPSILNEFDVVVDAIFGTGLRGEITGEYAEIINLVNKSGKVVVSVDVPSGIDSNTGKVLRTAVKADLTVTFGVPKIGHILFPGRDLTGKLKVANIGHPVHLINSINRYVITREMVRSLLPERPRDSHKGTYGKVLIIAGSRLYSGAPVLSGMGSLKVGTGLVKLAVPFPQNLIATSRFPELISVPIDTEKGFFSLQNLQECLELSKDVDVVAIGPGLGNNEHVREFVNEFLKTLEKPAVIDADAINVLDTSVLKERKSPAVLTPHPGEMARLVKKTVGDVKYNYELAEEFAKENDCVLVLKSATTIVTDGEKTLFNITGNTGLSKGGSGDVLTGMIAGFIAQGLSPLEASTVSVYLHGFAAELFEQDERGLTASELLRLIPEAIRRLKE
Method in brief: as §1

YxkO [1] = biological target: T3, YxkO (Bacillus subtilis, UniProt P94368); assay: isothermal titration calorimetry; format: binding
T3 sequence (P94368 1-276): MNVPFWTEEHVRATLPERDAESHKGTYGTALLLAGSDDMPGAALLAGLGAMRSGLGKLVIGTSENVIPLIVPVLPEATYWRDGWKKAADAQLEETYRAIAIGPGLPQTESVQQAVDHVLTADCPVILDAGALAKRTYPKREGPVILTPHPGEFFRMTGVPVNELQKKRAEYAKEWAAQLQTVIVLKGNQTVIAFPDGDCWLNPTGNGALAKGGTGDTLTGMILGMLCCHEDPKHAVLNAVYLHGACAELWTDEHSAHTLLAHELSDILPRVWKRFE
Method in brief: as §1

YxkO [2] = biological target: T3, YxkO; assay: crystal structure; settings: ATP-binding site, Mg2+
YxkO [3] = biological target: T3, YxkO; assay: crystal structure; format: binding; settings: kinase substrate site, AMP/Mg2+ in ATP site; dehydratase substrate
purified protein [4] = substrate: NC(=O)C1=CN([C@@H]2O[C@H](COP(=O)(O)OP(=O)(O)OC[C@H]3O[C@@H](n4cnc5c(N)ncnc54)[C@H](O)[C@@H]3O)[C@@H](O)[C@H]2O)C(O)CC1; assay: purified protein; format: biochemical, Bacillus subtilis; settings: co-substrate ADP, 25°C
purified protein [5] = substrate: Nc1ncnc2c1ncn2[C@@H]1O[C@H](COP(=O)(O)OP(=O)(O)O)[C@@H](O)[C@H]1O; assay: purified protein; format: biochemical, Bacillus subtilis; settings: co-substrate NADHX, 25°C, varied: cofactor

In the case of `Nc1ncnc2c1ncn2[C@@H]1O[C@H](COP(=O)(O)OP(=O)(O)OC[C@H]2OC(O)[C@H](O)[C@@H]2O)[C@@H](O)[C@H]1O` (stereo partly shown) [ADPR], the Kd (AI-BP) is reported as 451 ± 30.8 µM and the Kd (Tm0922; 100 mM HEPES pH 7.5, 100 mM NaCl, 25°C (55°C also tested), likely YjeF_N site) is reported as 5.1 ± 0.4 µM.

Molecule `Nc1ncnc2c1ncn2[C@@H]1O[C@H](COP(=O)(O)OP(=O)(O)OP(=O)(O)O)[C@@H](O)[C@H]1O` [ATP] has a Kd (YxkO [1]) of 595 ± 134 µM.

For `Nc1ncnc2c1ncn2[C@@H]1O[C@H](COP(=O)(O)OP(=O)(O)OC[C@H]2O[C@@H]([n+]3cccc(C(=O)O)c3)[C@H](O)[C@@H]2O)[C@@H](O)[C@H]1OP(=O)(O)O` [NAADP], the Kd (Tm0922) was 105 ± 11.1 µM.

For `Nc1ncnc2c1ncn2[C@@H]1O[C@H](COP(=O)(O)OP(=O)([O-])OC[C@H]2O[C@@H]([n+]3cccc(C(=O)O)c3)[C@H](O)[C@@H]2O)[C@@H](O)[C@H]1O` [NAAD], the “crystal structure (cocktail soak)” value (YxkO [2]) was “nicotinic acid adenine dinucleotide (NAAD) is bound in the same position”.

`NC(=O)C1=CN([C@@H]2O[C@H](COP(=O)(O)OP(=O)(O)OC[C@H]3O[C@@H](n4cnc5c(N)ncnc54)[C@H](O)[C@@H]3O)[C@@H](O)[C@H]2O)C=CC1` [NADH] was tested, and the Kd (YxkO [1]) was 9.6 ± 0.7 µM.

In the case of `NC(=O)C1=CN([C@@H]2O[C@H](COP(=O)(O)OP(=O)(O)OC[C@H]3O[C@@H](n4cnc5c(N)ncnc54)[C@H](OP(=O)(O)O)[C@@H]3O)[C@@H](O)[C@H]2O)C(O)CC1` (stereo partly shown) [NADPHX], the “crystal structure (ATP/Mg2+ co-crystal soaked with NADPH)” value (YxkO [3]) is reported as “Coordination of NADPHX in the active site of YxkO”.

For `NC(=O)C1=CN([C@@H]2O[C@H](COP(=O)(O)OP(=O)(O)OC[C@H]3O[C@@H](n4cnc5c(N)ncnc54)[C@H](OP(=O)(O)O)[C@@H]3O)[C@@H](O)[C@H]2O)C=CC1` [NADPH], the Kd (Tm0922) was 5.3 ± 1.2 µM.

`NC(=O)c1ccc[n+]([C@@H]2O[C@H](COP(=O)(O)OP(=O)(O)OC[C@H]3O[C@@H](n4cnc5c(N)ncnc54)[C@H](OP(=O)(O)O)[C@@H]3O)[C@@H](O)[C@H]2O)c1` [NADP] gave a Kd (Tm0922) of 6 ± 0.9 µM.

For `NC(=O)c1ccc[n+]([C@@H]2O[C@H](COP(=O)(O)OP(=O)(O)OC[C@H]3O[C@@H](n4cnc5c(N)ncnc54)[C@H](O)[C@@H]3O)[C@@H](O)[C@H]2O)c1` [NAD], the “crystal structure (cocktail soak)” value (YxkO [2]) was “YxkO and Tm0922 crystals soaked with cocktail G contained NAD in the predicted ATP-binding site”.

B1: YxkO (Bacillus subtilis subsp. subtilis str. 168) (protein)
chain: MNVPFWTEEHVRATLPERDAESHKGTYGTALLLAGSDDMPGAALLAGLGAMRSGLGKLVIGTSENVIPLIVPVLPEATYWRDGWKKAADAQLEETYRAIAIGPGLPQTESVQQAVDHVLTADCPVILDAGALAKRTYPKREGPVILTPHPGEFFRMTGVPVNELQKKRAEYAKEWAAQLQTVIVLKGNQTVIAFPDGDCWLNPTGNGALAKGGTGDTLTGMILGMLCCHEDPKHAVLNAVYLHGACAELWTDEHSAHTLLAHELSDILPRVWKRFE
B1 gave a kcat (purified protein [4]) of 0.35 ± 0.01 s⁻¹, a Km (purified protein [5]) of 6.43 ± 0.49 µM and a kcat (purified protein [5]) of 0.35 ± 0.01 s⁻¹.
